Results as given in article PMC6588464 (Cell chemical biology, 2019).

Assays:
cyclin K- CDK12/13 = details: HAP1 cells, 6 hours
[1] = tested on: CDK7-C312S expressing HAP1 cells; assay: Growth rate inhibition; assay type: cell-based, human; details: for GRmax in CDK7-C312S cells: HAP1 CDK7-C312S, 72 hours
Outline: (§1)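 HAP1 WT or CDK7-C312S cells were seeded at 500 cells/well, adhered 24 h, then treated with a dilution series for 72 h. Live cells were identified by a dead-cell stain and Hoechst nuclear segmentation and counted at dosing and at 72 h. Counts were normalised to same-plate DMSO controls to give growth rate inhibition (GR) values. Technical duplicates in biological triplicate.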

Jurkat cells = assay: Proliferation assay, Cell Titer Glo; assay type: cell-based, human; details: 72 h, highest concentrations
Outline: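 Jurkat cells at 2 × 10^4 cells/mL were exposed 72 h to compound at final concentrations from 20μM to 600pM. Viability was read by CellTiter-Glo luminescence, and IC50 was fitted by nonlinear regression. Run in triplicate.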

HAP1 cells [2] = assay: LIVE/DEAD dye staining in HAP1 cells; assay type: cell-based, human; details: HAP1 WT and CDK7-C312S, 72 hours
Outline: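 HAP1 WT and CDK7-C312S cells were plated at 500 cells/well and allowed to adhere 24 h before a dilution series of test compound. Cells were analysed at time of dosing and after 72 h. After a 1 h EdU pulse they were stained with LIVE/DEAD Far Red (1:2000), then fixed with 3.7% formaldehyde for 30 min. Mean dye intensity within Hoechst nuclear masks classified cells as live or dead. Technical duplicates, biological triplicate.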

CDK7-cyclin H [3] = assay: Competitive bioTHZ1 pulldown in HAP1 cells; assay type: cell-based, human; details: for time required for equivalent engagement of CDK7 (>50%): compared with 30 min for YKL-5-124
HAP1 cells [4] = assay: Growth rate inhibition; assay type: cell-based, human; details: for GRmax: HAP1 wild-type, 72 hours
Outline: as §1

CDK12/13 = details: ref Zhang et al., 2016; Gao et al., 2018; cited from earlier work
phospho-CDK1(T161) = assay: Western blot of CDK1 T-loop phosphorylation in HAP1 cells; assay type: cell-based, human; details: for effect on CDK1 T-loop phosphorylation: HAP1 WT, 24 hours, 125 nM to 2 μM YKL-5-124 or 2 μM YKL-5-167
Outline: (§2)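 HAP1 WT and CDK7-C312S cells were treated 24 h across a concentration range, or with 2μM over a time course. Cells were lysed 30 min on ice in RIPA (50mM Tris-HCl, 150 mM NaCl, 1% NP-40, 0.5% deoxycholate, 0.1% SDS, pH 7.4) with protease/phosphatase inhibitors and nuclease. Blots were probed for phospho-T161 CDK1, phospho-T160 CDK2 and the total proteins, and detected with infrared-labelled secondaries.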

[5] = tested on: HAP1 cells expressing CDK7-C312S; assay: Cell cycle analysis; assay type: cell-based, human; details: 72 hours
Outline: (§3)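 HAP1 WT and CDK7-C312S clones were seeded at 500 cells/well and allowed to adhere 24 h, then given a compound dilution series. Cells were analysed at dosing and after 72 h: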

CDK2/CycA = CDK2/CycA (Homo sapiens, UniProt P24941); assay: Z'LYTE kinase assay, Km ATP; assay type: biochemical; details: read-out: IC50 CDK2
PARP cleavage = assay: Western blot for PARP cleavage; assay type: cell-based, human; details: HAP1, all conditions up to 2 μM and 48 hours
CDK7/CycH/Mat1 = CDK7/CycH/Mat1 (Homo sapiens, UniProt P50613); assay: Covalent inhibition kinetics, peptide substrate mobility shift assay; assay type: biochemical
CDK13 = details: ATP 1mM, at the concentrations tested
CDK7 C312S = assay type: cell-based, Human
Outline: (§4)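 HeLa cells stably expressing FLAG-tagged wild-type or C312S CDK7 were treated 6 h with compound or DMSO and lysed. Substrate was 1 μg RPB1 with 25 μM ATP plus 10 μCi 32P-ATP. Read-out was SDS-PAGE and phosphorimaging.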

CDK7 [6] = assay: KiNativ profiling in Jurkat cells; assay type: cell-based, human; details: 1μM, 6 hours
Outline: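 Jurkat cells were treated 6 h with 1μM compound or DMSO, then sonicated in 50 mM HEPES pH 7.5, 150 mM NaCl, 0.1% Triton X-100 with phosphatase inhibitors. Cleared lysate was labelled 10 min with 20 μM desthiobiotin-ATP acyl-nucleotide probe, denatured, alkylated and trypsin-digested for 1 h at 37°C. Probe-labelled peptides were captured on streptavidin and quantified by mass spectrometry as probe-binding block versus DMSO.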

CDK7-C312S cells = assay type: cell-based, human; details: 500nM, 24 hr
Outline: (§5)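 HAP1 WT or CDK7-C312S cells (1×106) were treated 24 h with 500nM or 2μM compound, alone or combined with a 250nM CDK12/13 inhibitor, with DMSO controls. RNA-seq was run in triplicate and genes were called differentially expressed at log2 fold change >1.5. Gene-set overlap between treatments was scored by Jaccard similarity index.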

WT HAP1 cells = assay: RNA sequencing, differential expression and Jaccard analysis in HAP1 WT cells; assay type: cell-based, human; details: WT HAP1, 500nM, 24 hr, log2 fold change >1.5
Outline: as §5

[7] = tested on: Pol II CTD S2/S5/S7 phosphorylation; assay: Western blot of RNA Pol II CTD phosphorylation in HAP1 and Jurkat cells; assay type: cell-based, human; details: up to 2 uM, combination with 250nM THZ531
Outline: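 HAP1 WT and CDK7-C312S cells were treated 24 h with compound at the indicated concentrations, alone or with 250nM CDK12/13 inhibitor co-treatment. Lysis was 30 min on ice in RIPA buffer (50mM Tris-HCl, 150 mM NaCl, 1% NP-40, 0.5% deoxycholate, 0.1% SDS, pH 7.4) with protease/phosphatase inhibitors and nuclease. Pol II CTD phospho-serine marks were immunoblotted and detected with infrared-labelled secondary antibodies (1:10,000).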

CDK9/CycT1 = CDK9/CycT1 (Homo sapiens, UniProt P50750); assay: Adapta Eu kinase assay, Km ATP; assay type: biochemical; details: read-out: IC50 CDK9
[8] = tested on: CDK7-cyclin H-MAT1 trimeric complex; assay: Mass spectrometry analysis of covalent labeling of recombinant CAK complex; assay type: binding; details: recombinant complex incubated 4 hours at 37 °C
Outline: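 Recombinant CAK complex (CDK7/cyclin H/MNAT1) was incubated with test compound or DMSO for 4 h at 37 °C and resolved by SDS-PAGE, then analysed by nanoLC/MS. Two unlabeled, non-cysteine CDK7 peptides served for normalization. For CE-MS, treated complex was denatured (0.1% Rapigest final), reduced (10 mM DTT), alkylated (22.5 mM iodoacetamide) and trypsin-digested overnight at 37 °C.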

CDK7 [9] = target: CDK7 (Homo sapiens, UniProt P50613); assay: Radioactive in vitro kinase assay at 1 mM ATP; assay type: biochemical; details: read-out: IC50 for CDK7; ATP concentration of 1mM
CDK12 = assay: Radioactive in vitro kinase assay at 1 mM ATP; assay type: biochemical; details: ATP 1mM, at the concentrations tested
CDK7/Mat1/CycH = CDK7/Mat1/CycH (Homo sapiens, UniProt P50613); assay: Adapta Eu fixed time point in vitro kinase assay, Km ATP; assay type: biochemical
HAP1 cells [10] = assay: Cell cycle analysis; assay type: cell-based, human; details: HAP1 WT, 72 hours
Outline: as §3

CDK7 [11] = assay type: cell-based, Human; details: at 10μM, Hela cells treated 6 hours, wild-type CDK7
Outline: as §4

CDK2(T160) = assay: Western blot of CDK2 T-loop phosphorylation in HAP1 cells; assay type: cell-based, human; details: HAP1 WT, 24 hours, 125 nM to 2 μM YKL-5-124 or 2 μM YKL-5-167
Outline: as §2

CDK7-cyclin H [12] = assay: Competitive bioTHZ1 pulldown in Jurkat cells; assay type: cell-based, human; details: Jurkat cells versus HAP1 cells

CDK7/CycH/Mat1, sequence (P50613 whole entry): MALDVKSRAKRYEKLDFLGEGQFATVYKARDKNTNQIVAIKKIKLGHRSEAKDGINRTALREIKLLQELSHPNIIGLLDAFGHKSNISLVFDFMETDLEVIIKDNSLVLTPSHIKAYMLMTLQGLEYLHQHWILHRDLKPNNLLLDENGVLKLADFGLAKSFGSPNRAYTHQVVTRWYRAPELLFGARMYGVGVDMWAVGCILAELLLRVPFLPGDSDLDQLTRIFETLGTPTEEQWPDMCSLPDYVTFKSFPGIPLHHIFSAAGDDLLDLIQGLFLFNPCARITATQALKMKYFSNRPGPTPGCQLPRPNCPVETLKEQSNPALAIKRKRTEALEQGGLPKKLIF
CDK7/CycH/Mat1, sequence (P51946 whole entry partner): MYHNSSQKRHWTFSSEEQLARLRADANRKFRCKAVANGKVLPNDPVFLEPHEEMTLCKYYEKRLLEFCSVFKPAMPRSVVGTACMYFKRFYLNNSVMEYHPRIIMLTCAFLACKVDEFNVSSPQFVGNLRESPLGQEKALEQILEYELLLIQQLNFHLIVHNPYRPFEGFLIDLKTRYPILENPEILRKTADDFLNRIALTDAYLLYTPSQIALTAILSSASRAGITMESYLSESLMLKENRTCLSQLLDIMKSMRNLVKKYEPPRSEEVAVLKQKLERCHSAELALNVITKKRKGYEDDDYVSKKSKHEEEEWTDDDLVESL
CDK7/CycH/Mat1, sequence (P51948 whole entry partner): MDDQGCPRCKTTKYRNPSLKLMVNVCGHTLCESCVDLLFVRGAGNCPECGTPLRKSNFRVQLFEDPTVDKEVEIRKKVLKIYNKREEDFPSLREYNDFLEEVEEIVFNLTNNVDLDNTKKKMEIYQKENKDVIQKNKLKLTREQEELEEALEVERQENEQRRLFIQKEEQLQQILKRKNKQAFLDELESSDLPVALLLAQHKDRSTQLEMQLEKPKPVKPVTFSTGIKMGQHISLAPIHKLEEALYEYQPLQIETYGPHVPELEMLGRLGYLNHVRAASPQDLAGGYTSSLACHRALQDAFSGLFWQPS
CDK7/Mat1/CycH, sequence (P50613 whole entry): as the sequence (P50613 whole entry) above
CDK7/Mat1/CycH, sequence (P51946 whole entry partner): as the sequence (P51946 whole entry partner) above
CDK7/Mat1/CycH, sequence (P51948 whole entry partner): as the sequence (P51948 whole entry partner) above
CDK7 (Homo sapiens, UniProt P50613), sequence (P50613 2-346): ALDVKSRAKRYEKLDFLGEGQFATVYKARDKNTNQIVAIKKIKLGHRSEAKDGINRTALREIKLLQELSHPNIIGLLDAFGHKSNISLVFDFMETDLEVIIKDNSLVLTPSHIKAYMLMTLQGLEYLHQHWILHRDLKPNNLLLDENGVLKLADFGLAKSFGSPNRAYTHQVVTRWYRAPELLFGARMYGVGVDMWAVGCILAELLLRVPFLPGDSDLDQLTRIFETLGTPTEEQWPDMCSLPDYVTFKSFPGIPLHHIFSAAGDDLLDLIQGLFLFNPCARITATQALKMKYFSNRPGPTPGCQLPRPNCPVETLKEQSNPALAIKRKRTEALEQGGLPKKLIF
CDK7 (Homo sapiens, UniProt P50613), sequence (P51946 whole entry partner): as the sequence (P51946 whole entry partner) above
CDK7 (Homo sapiens, UniProt P50613), sequence (P51948 whole entry partner): as the sequence (P51948 whole entry partner) above
CDK9/CycT1, sequence (P50750 whole entry): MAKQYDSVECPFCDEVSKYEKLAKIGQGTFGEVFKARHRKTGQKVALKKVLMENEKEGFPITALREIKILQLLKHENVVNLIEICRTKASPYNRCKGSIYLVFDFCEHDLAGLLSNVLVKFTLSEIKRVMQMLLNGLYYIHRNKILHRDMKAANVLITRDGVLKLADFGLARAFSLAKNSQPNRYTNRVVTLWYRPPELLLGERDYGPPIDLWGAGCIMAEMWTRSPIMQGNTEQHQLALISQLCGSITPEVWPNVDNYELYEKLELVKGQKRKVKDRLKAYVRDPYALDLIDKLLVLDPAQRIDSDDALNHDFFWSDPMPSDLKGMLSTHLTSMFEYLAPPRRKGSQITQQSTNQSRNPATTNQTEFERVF
CDK9/CycT1, sequence (O60563 whole entry partner): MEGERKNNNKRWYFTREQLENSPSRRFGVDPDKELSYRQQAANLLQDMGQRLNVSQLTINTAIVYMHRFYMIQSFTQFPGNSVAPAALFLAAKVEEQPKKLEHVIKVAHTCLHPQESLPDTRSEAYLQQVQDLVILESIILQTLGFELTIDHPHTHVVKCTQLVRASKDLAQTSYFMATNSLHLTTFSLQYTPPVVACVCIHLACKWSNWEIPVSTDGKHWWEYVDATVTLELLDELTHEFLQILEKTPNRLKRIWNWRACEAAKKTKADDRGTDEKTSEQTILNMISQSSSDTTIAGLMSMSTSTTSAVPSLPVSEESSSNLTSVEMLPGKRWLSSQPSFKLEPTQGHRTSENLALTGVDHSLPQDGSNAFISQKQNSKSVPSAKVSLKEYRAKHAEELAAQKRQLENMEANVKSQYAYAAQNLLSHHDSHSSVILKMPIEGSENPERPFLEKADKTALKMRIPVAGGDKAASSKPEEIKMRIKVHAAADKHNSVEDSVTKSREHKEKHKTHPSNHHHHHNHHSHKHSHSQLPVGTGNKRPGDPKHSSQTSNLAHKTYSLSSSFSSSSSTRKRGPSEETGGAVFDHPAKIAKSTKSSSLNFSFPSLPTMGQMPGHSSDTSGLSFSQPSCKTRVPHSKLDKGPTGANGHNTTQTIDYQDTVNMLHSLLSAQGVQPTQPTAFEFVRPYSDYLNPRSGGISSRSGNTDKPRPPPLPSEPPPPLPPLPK

**Q.** For `CN(C)C/C=C/C(=O)Nc1ccc(C(=O)Nc2cccc(Nc3ncc(Cl)c(-c4c[nH]c5ccccc45)n3)c2)cc1` [THZ1, reference compound], which “effect on pulldown of cyclin K- CDK12/13” value (cyclin K- CDK12/13) is on record?
**A.** bound to both CDK7 and CDK12/13

**Q.** What about the “GRmax in CDK7-C312S cells” value [1] of the same molecule?
**A.** unchanged

**Q.** What about the “maximal inhibition of proliferation” value (Jurkat cells) of the same molecule?
**A.** inhibit proliferation to zero

**Q.** And the “cell death by LIVE/DEAD dye” value (HAP1 cells [2])?
**A.** induced substantially more cell death than YKL-5-124

**Q.** And the “time required for equivalent engagement of CDK7 (>50%)” value (CDK7-cyclin H [3]; HAP1 cells)?
**A.** twice as long

**Q.** And the GRmax (HAP1 cells [4])?
**A.** negative

**Q.** Which “times more potent on CDK12/13 than CDK7” value (CDK12/13) does the source give for `CN(C)C/C=C/C(=O)Nc1ccc(C(=O)N2CCC[C@@H](Nc3ncc(Cl)c(-c4c[nH]c5ccccc45)n3)C2)cc1` [THZ531] here?
**A.** approximately 20 times

**Q.** What does the source list for `C=CC(=O)Nc1ccc(C(=O)Nc2n[nH]c3c2CN(C(=O)N[C@H](CN(C)C)c2ccccc2)C3(C)C)cc1` [YKL-5-124, (S)-3-(4-acrylamidobenzamido)-N-(2-(dimethylammo)-1-phenylethyl)-6,6-dimethyl-4,6-dihydropyrrolo[3,4-c]pyrazole-5(1H)-carboxamide]?
**A.** time to inhibition of T-loop phosphorylation (phospho-CDK1(T161); HAP1, 2μM): ≤ 12 h; effect on CDK1 T-loop phosphorylation (phospho-CDK1(T161)): inhibited CDK1 T-loop phosphorylation; concentration for reduced CDK1/2 activation (phospho-CDK1(T161); HAP1 and Jurkat cells): exceeding 1 μM; effect on cell cycle distribution in CDK7-C312S cells [5]: cell cycle distribution was not affected; effect on pulldown of cyclin K- CDK12/13 (cyclin K- CDK12/13): no effect; IC50 (CDK2/CycA): 1300 nM; GR50 fold higher in CDK7-C312S than in wild-type cells ([1]; HAP1, 72 hours): at least 150 fold; GRmax in CDK7-C312S cells [1]: too high to be estimated accurately; PARP cleavage / apoptosis (PARP cleavage): apoptosis was not induced; Ki (CDK7/CycH/Mat1; 1 mM ATP, 2-step inactivation model): 1.9 nM; covalently modifies CDK7 times faster than THZ1 (CDK7/CycH/Mat1; ratio of kinact values): approximately 11 times; inhibition of CDK13 (CDK13): no inhibition; inhibitory activity in the in vitro kinase assay with C312S mutant (CDK7 C312S): abolished the inhibitory activity; maximal inhibition of proliferation (residual, of the original cell count) (Jurkat cells): ≤ 20%; CDK7 bound (block of desthiobiotin-ATP probe) (CDK7 [6]): more than 65%; number of differentially expressed genes (CDK7-C312S cells): 583 genes; number of differentially expressed genes (WT HAP1 cells): 1452 genes; effect on phosphorylation of S5 and other Pol II CTD serine residues [7]: no effect; IC50 (CDK9/CycT1): 3020 nM; efficiency of covalent labeling of CDK7 [8]: approximately 99%; IC50 (CDK7 [9]): 53.5 nM; inhibition of CDK12 (CDK12): no inhibition; cell death by LIVE/DEAD dye (HAP1 cells [2]): substantially reduced in CDK7-C312S cells; selectivity for CDK7 than CDK9 and CDK2 (CDK7/Mat1/CycH): 100 fold; IC50 (CDK7/Mat1/CycH; read-out: IC50 CDK7/Mat1/CycH, fixed time point, Km ATP): 9.7 nM; reduction of CDK7-cyclin H binding to bioTHZ1 (CDK7-cyclin H [3]; 100 nM, 30 min): > 50%; concentration that blocked pulldown of CDK7-cyclin H (CDK7-cyclin H [3]; HAP1 cells, 6 hours): about 30 nM; lowest concentration with engagement of CDK7 three hours after washout (CDK7-cyclin H [3]; washout after 3-hour treatment): 125 nM; concentration at which strong anti-proliferative effects begin (HAP1 cells [4]; HAP1 and Jurkat cells): 100 nM; GRmax (HAP1 cells [4]): zero; effect on cell cycle distribution (HAP1 cells [10]): dose-dependent increase in G1 and G2/M phase cells and a corresponding loss of S phase cells

**Q.** For `CCC(=O)Nc1ccc(C(=O)Nc2n[nH]c3c2CN(C(=O)N[C@H](CN(C)C)c2ccccc2)C3(C)C)cc1` [YKL-5-167, (S)-N-(2-(dimethylamino)-1-phenylethyl)-6,6-dimethyl-3-(4-propionamidobenzamido)-4,6-dihydropyrrolo[3,4-c]pyrazole-5(1H)-carboxamide], which “effect on CDK1 T-loop phosphorylation” value (phospho-CDK1(T161)) is on record?
**A.** no detectable effect

**Q.** What about the “inhibition of phosphorylation of RNA polymerase II substrate” value (CDK7 [11]) of the same molecule?
**A.** little or no inhibition

**Q.** What about the “effect on CDK2 T-loop phosphorylation” value (CDK2(T160)) of the same molecule?
**A.** no detectable effect

**Q.** And the “CDK7 engagement in KiNativ” value (CDK7 [6])?
**A.** only weakly engaged

**Q.** What about the “fold higher concentrations required to function as a competitor” value (CDK7-cyclin H [12]) of the same molecule?
**A.** 10 fold

**Q.** And the “time required for equivalent engagement of CDK7 (>50%)” value (CDK7-cyclin H [3]; HAP1 cells)?
**A.** 6 h

**Q.** What about the “fold less effective as a competitor for CDK7-cyclin H” value (CDK7-cyclin H [3]; relative to YKL-5-124) of the same molecule?
**A.** 100 fold

**Q.** What about the “activity as competitor following washout” value (CDK7-cyclin H [3]; washout after 3-hour treatment) of the same molecule?
**A.** inactive following washout

**Q.** And the “effect on cell cycle distribution” value (HAP1 cells [10])?
**A.** no effect on cell cycle distribution
